Here are results for 18 compounds from ChEMBL document CHEMBL1124644, “Exploration of phenyl-spaced 2-amino-(5-9)-phosphonoalkanoic acids as competitive N-methyl-D-aspartic acid antagonists” (J Med Chem, 1989).

The target in experiment [1] is Glutamate NMDA receptor. Kind of experiment: (§1) N-methyl-D-aspartate glutamate receptor antagonistic activity was assessed from the ability to displace [3H]CPP29,30 from rat cortical membranes.
Experiment [2] addresses Glutamate NMDA receptor. Kind of experiment: NMDA receptor antagonistic activity was assessed from the ability to displace [3H]CPP29,30 from rat cortical membranes. Put shortly: (§2)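 Crude synaptic membranes came from Long-Evans male rat forebrain (minus cerebellum and brainstem) and were treated with 0.01% Triton X-100 for 30 min at 37 °C, then washed. Membranes (200–400 µg protein/mL) were incubated with 10 nM [³H]CPP in 50 mM Tris-HCl, pH 7.6, for 15 min at 23 °C, in triplicate, and separated by centrifugation. Nonspecific binding was defined with 1 mM L-glutamate. IC50 came from a nonlinear fit of four or more concentrations.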

In experiment [3] the test system is Mus musculus. The experiment in a line: Compound was tested in vivo for the maximum dose that protects from NMDA-induced death in mice; Inactive. Format: functional. The method, boiled down:
(§3)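 CF-1 mice (22–28 g) got the test agent by retrobulbar iv injection in 0.9% saline (5 mL/kg), then NMDA 25 mg/kg retrobulbar iv 5 or 30 min later. Doses were tested up to 30 mg/kg, scoring protection from lethal seizures.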

Experiment [4] has as its target T1, Glutamate NMDA receptor (Rattus norvegicus) (UniProt P35439+Q00959+Q00960+Q00961+Q62645+Q8VHN2+Q9R1M7). Kind of experiment: NMDA receptor antagonistic ability of 100 uM of compound was assessed from the ability to displace [3H]CPP29,30 from rat cortical membranes. Format: cell membranes. The following applies: Membrane.
For experiment [5], the species on record is Mus musculus. The experiment in a line: NMDA receptor antagonist activity was measured as ataxia (the inability of the mice to cling to screen platform upon its inversion.). Format: functional. The method, boiled down: (§4)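 CF-1 mice (22–28 g) were dosed retrobulbarly with test agent or vehicle (0.9% saline, 5 mL/kg). Just before the NMDA challenge they were placed on an inverted screen. Ataxia was scored as failure to cling to the platform after inversion, and ED50 values were derived from dose-response data.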

In experiment [6] the target is Glutamate NMDA receptor. Kind of experiment: NMDA receptor antagonistic activity was assessed in vitro by the assement of ability to inhibit glutamate-induced accumulation of [Ca2+] in cultured rat cortical neurons. It is filed as functional. The method, boiled down: (§5)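 Cortical neurons from E18 Sprague-Dawley rat fetuses were tested 14–16 days after plating. Cells were exposed for 30 min at 37 °C to 100 µM L-glutamate with ⁴⁵Ca²⁺ (2 µCi/mL) in Mg-free HBSS containing 1.4 mM CaCl₂ at pH 7.4, then washed and lysed for counting. Baseline uptake was subtracted. IC50 came from at least four half-log concentrations with six or more replicates each.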

Experiment [7] concerns the target Glutamate NMDA receptor. Kind of experiment: NMDA receptor antagonistic activity was assessed from the ability to displace [3H]CPP29,30 from rat cortical membranes. Put shortly:
as §2

For experiment [8], the system named is Mus musculus. Kind of experiment: NMDA receptor antagonist activity of compound was demonstarted in vivo, by the inhibition of NMDA-induced lethality in mouse. It is filed as functional. Put shortly: (§6)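 CF-1 mice (22–28 g) were dosed retrobulbar with test agent or vehicle (0.9% saline, 5 mL/kg), 5 or 30 min before a bolus retrobulbar injection of NMDA (25 mg/kg) in saline into the other eye. The endpoint was prevention of death from seizures. ED50 came from at least three half-log doses with 10 mice per dose.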

Experiment [9] has as its target T1, Glutamate NMDA receptor (Rattus norvegicus). The experiment in a line: N-methyl-D-aspartate glutamate receptor antagonistic ability of 100 uM of compound was assessed from the ability to displace [3H]CPP29,30 from rat cortical membranes. Format: cell membranes. Conditions: Membrane.
The species entered for experiment [10] is Mus musculus. Kind of experiment: Compound was tested for the maximum dose that protects from NMDA-induced death. Format: functional. Put shortly:
as §3

In experiment [11] the test system is Mus musculus. Kind of experiment: N-methyl-D-aspartate glutamate receptor antagonist activity of compound was demonstarted by the inhibition of NMDA-induced lethality in mouse;IA means Compound was inactive at 30 mg/kg when examined after 5 or 30 min after iv dosing. Details: dose 30 mg/kg. Format: functional, organism-based. The method, boiled down:
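CF-1 mice (22–28 g) received test agent or vehicle (0.9% saline, 5 mL/kg) by retrobulbar injection 5 min before a bolus retrobulbar NMDA dose of 25 mg/kg in saline, which causes lethal seizures in untreated controls. Protection from death was scored. ED50 came from dose-response curves of at least three half-log doses with 10 mice per dose.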

In experiment [12] the target is Glutamate NMDA receptor. Described as §1. The method, boiled down:
as §2
The source holds these as a separate data set.

Experiment [13] relates to Mus musculus. The experiment in a line: N-methyl-D-aspartate glutamate receptor antagonist activity was measured as ataxia (the inability of the mice to cling to screen platform upon its inversion; IA means Compound was inactive at 30 mg/kg when examined after 5 or 30 min after iv dosing. It is filed as functional, organism-based. The arrangement: dose 30 mg/kg. The method, boiled down:
as §4

Experiment [14] addresses T1, Glutamate NMDA receptor (Rattus norvegicus). The experiment in a line: N-methyl-D-aspartate glutamate receptorA antagonistic activity was assessed from the ability to inhibit glutamate-induced accumulation of [Ca2+] in cultured rat cortical neurons;IA means Compound was inactive up to 250 uM. It is filed as functional. The method, boiled down:
as §5

In experiment [15] the test system is Mus musculus. Kind of experiment: NMDA antagonist activity was measured as ataxia (the inability of the mice to cling to screen platform upon its inversion.) tested in vivo. Format: functional. Put shortly:
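Ataxia was scored in CF-1 mice (22–28 g) on an inverted screen, as failure to cling when the platform was inverted. Scoring was done just before NMDA challenge (25 mg/kg, retrobulbar iv) and after retrobulbar dosing of the test agent in 0.9% saline (5 mL/kg). The result is reported as an ED50.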

Experiment [16] concerns Mus musculus. Kind of experiment: NMDA receptor antagonist activity of compound was demonstarted in vivo by the inhibition of NMDA-induced lethality in mouse tested in vivo. It is filed as functional. The method, boiled down:
as §6

Experiment [17] concerns the target Glutamate NMDA receptor. The experiment in a line: NMDA receptor antagonistic activity was assessed in vitro by deteriming the ability to inhibit glutamate-induced accumulation of [Ca2+] in cultured rat cortical neurons. Format: functional. Put shortly:
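Rat (Sprague-Dawley, E18) cerebral hemisphere neurons, trypsin-dissociated, plated on poly-L-lysine at 200 000 cells/cm², used on days 14–16. Assay in serum- and Mg-free HBSS with 1.4 mM CaCl₂, pH 7.4, 37 °C. 30-min exposure to 100 µM L-glutamate (final) plus trace ⁴⁵Ca²⁺, with or without test agent. Baseline subtracted. IC50 from ≥4 half-log concentrations, ≥6 replicates each.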

The species named for experiment [18] is Mus musculus. Kind of experiment: N-methyl-D-aspartate glutamate receptor antagonist activity was measured as ataxia (the inability of the mice to cling to screen platform upon its inversion.). Format: functional. The method, boiled down:
as §4

For experiment [19], the target named is Glutamate NMDA receptor. The experiment in a line: N-methyl-D-aspartate glutamate receptor antagonistic activity was assessed from the ability to inhibit glutamate-induced accumulation of [Ca2+] in cultured rat cortical neurons. It is filed as functional. The method, boiled down:
as §5

For experiment [20], the species on record is Mus musculus. Kind of experiment: N-methyl-D-aspartate glutamate receptor antagonist activity of compound was demonstarted by the inhibition of NMDA-induced lethality in mouse. It is filed as functional. The method, boiled down:
as §6

For experiment [21], the species on record is Mus musculus. The experiment in a line: Compound was tested for the maximum dose that protects from NMDA-induced death in mice; Inactive. It is filed as functional. The method, boiled down:
as §3

The structures appear in SMILES notation. The source made the active and inactive calls. The calls are words filed in the database; no cut-off is given here.

As for `O=C(O)C1CN(CCCP(=O)(O)O)CCN1` (stereo not drawn), in [1], the half-maximal inhibitory concentration (IC50) – broadly, the concentration that inhibits the measured activity by half – turned out to be 80 nM. This counts as double-digit nanomolar.
`NC(C(=O)O)c1cccc(CP(=O)(O)O)c1` (stereo not drawn) returned a 50% inhibitory concentration (IC50) in [2] of 9.3 µM. Further, the Max dose in experiment [3] was 60 mg/kg.
Turning to `NC(C(=O)O)c1cccc(CCP(=O)(O)O)c1` (stereo not drawn), the I in experiment [4] was 35%.
Regarding `NC(C(=O)O)c1ccc(P(=O)(O)O)cc1` (stereo not drawn), in experiment [4], the I is 10%.
For `NC(C(=O)O)c1ccc(CP(=O)(O)O)cc1` (stereo not drawn), the ED50 (in general, the dose that gives a 50% effect, or the effect in half of the subjects) is 19 mg/kg in [5] and 8 mg/kg in [8]. For the same compound, the figures for the half-maximal inhibitory concentration (IC50) in [6] and in experiment [7] were 58 µM and 1010 nM, respectively.
For the compound `NC(Cc1cccc(P(=O)(O)O)c1)C(=O)O` (stereo not drawn), in experiment [9], the I came to 15%.
Same read-out and setting: in the case of `NC(Cc1cccc(CCP(=O)(O)O)c1)C(=O)O` (stereo not drawn) it was 19%; in that of `NC(CCc1ccccc1CP(=O)(O)O)C(=O)O` (stereo not drawn), 54%.
On to `NC(CCCc1ccccc1CP(=O)(O)O)C(=O)O` (stereo not drawn), for which the I in experiment [4] was found to be 46%.
Consider `NC(Cc1cccc(CP(=O)(O)O)c1)C(=O)O` (stereo not drawn), for which the I in experiment [4] was found to be 1%.
Same read-out and setting: the result for `NC(C(=O)O)c1ccc(CCCP(=O)(O)O)cc1` (stereo not drawn) reads 20%.
Turning to `NC(Cc1ccccc1CCP(=O)(O)O)C(=O)O` (stereo not drawn), the Max dose in experiment [10] stood at 30 mg/kg. The IA entry in [11], in [13] and in experiment [14] was “inactive” each time. This compound also displayed a half-inhibitory concentration (IC50) in experiment [12] of 60.9 µM.
In the case of `NC(CCCCCP(=O)(O)O)C(=O)O` (stereo not drawn) [AP-7], the ED50 in experiment [15] came to 17 mg/kg; in experiment [16], 56 mg/kg. The IC50 stood at 46 µM in experiment [17] and 0.8 µM in experiment [2].
For the compound `NC(Cc1ccc(CP(=O)(O)O)cc1)C(=O)O` (stereo not drawn), the ED50 in [18] and in [20] was 74 mg/kg throughout. Further, the results for the IC50 in experiment [19] and in experiment [12] were 378 µM and 3.3 µM, respectively.
In experiment [4], `NC(C(=O)O)c1ccc(CCP(=O)(O)O)cc1` (stereo not drawn) showed an I of 4%.
In [21], `NC(C(=O)O)c1cccc(P(=O)(O)O)c1` (stereo not drawn) returned a Max dose of 30 mg/kg. Moreover, in [2], the 50% inhibitory concentration (IC50) worked out at 17.4 µM.
`NC(Cc1ccccc1P(=O)(O)O)C(=O)O` (stereo not drawn) showed an I in experiment [9] of 3%.
In turn, `NC(Cc1ccc(P(=O)(O)O)cc1)C(=O)O` (stereo not drawn) gave an I in experiment [4] of 10%.
